Results reported in ChEMBL document CHEMBL4513216, “Probing the Open Global Health Chemical Diversity Library for Multistage-Active Starting Points for Next-Generation Antimalarials” (ACS Infect Dis, 2020).

Experiment: Toxicity liver stage against HepG2, at 10uM
Type: cell-based
Design: test concentration 10 uM, cell line HepG2-A16-CD81EGFP
Conditions: human, HepG2-A16-CD81EGFP cells; read-out: INHIBITION
Procedure, shortened: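 Uninfected HepG2-A16-CD81EGFP cells, 3 × 10^3 per well, 1536-well, plated on prespotted compound at 10 μM final, parasite-free screening media added to match infected plates; puromycin 10 μM positive, DMSO 0.5% negative; run in parallel with 48 h PbLuc assay at 37 °C, 5% CO2; viability by CellTiter-Glo luminescence, normalized to controls.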

Point of comparison: `Cc1cc(Cl)ccc1-n1ncc(C(=O)NCC2COC(C)(C)O2)c1N` (stereo not given), cytotoxicity at 10 µM -2.25%. Against it:
- NS(=O)(=O)c1cccnc1Nc1c(Cl)cccc1Cl — lower, -11.8%
- COCCOc1ccc(-c2noc([C@@H]3CCCN3)n2)cn1 — lower, -4.34%
- CN(C)c1ccc(-c2noc([C@@H]3CCCN3)n2)cn1 — higher, 1.73%
- Cc1ccccc1CN1C[C@@H]2OCC(=O)N(CC(N)=O)[C@@H]2C1 — lower, -4.87%
- Cc1ccc(N2C(=O)N[C@@H]3CCN(C(=O)C4CCCC4)[C@@H]3C2=O)cc1 — higher, 0.199%
- O=c1n(Cc2ccccc2F)nc2ncccn12 — lower, -4.49%
- CC(=O)Nc1ccc(SCCCC(=O)NCC2CCCO2)nn1 (stereo not given) — lower, -8.67%
- Cc1nc(NC(=O)c2c3c(nn2C2CCS(=O)(=O)C2)CCC3)sc1C (stereo not given) — lower, -4.57%
- O=C(Nc1c(F)cccc1F)N1CC(c2nc(C3CC3)no2)C1 — higher, -1.65%
- CN(C)S(=O)(=O)NCC(Cc1cccc(F)c1)N1CCNC1=O (stereo not given) — lower, -3.55%
- c1coc(CN2CCC3(CC2)CC(N2CCCC2)CO3)c1 (stereo not given) — lower, -11.9%
- O=S(=O)(c1cccc(Cl)c1)N1C[C@@H]2CCN[C@@H]2C1 — higher, -0.331%
- CN(C)C(=O)N1CCN(c2ccc3ccc(C(=O)NC4CC4)cn23)CC1 — higher, 6.53%
- CN(C)C(=O)N1CC[C@@H](O)[C@@H]1Cc1ccccc1 — higher, 3.14%
- COCCN1C(=O)C2(CCC(C(=O)Nc3cccc(C)c3)CC2)N=C1C (stereo not given) — higher, 9.76%
- O=S(=O)(C1CC1)N1CCOC2(CCCN(c3ccccc3)C2)C1 (stereo not given) — lower, -4.54%
- Cc1cnc(N2C[C@@H]3CCN(CC4CC4)C(=O)[C@H]3C2)nc1 — higher, 3.47%
- O=S(=O)(C1CC1)N1CCC2(CCCN(c3ncc(F)cn3)C2)C1 (stereo not given) — higher, 11.5%
- CC(=O)N1CCC2(CC1)c1ncc(-c3ccccc3)n1CCN2C(C)=O — higher, 10.5%
- COc1ccc(N2CCCC3(C2)CN(c2ncccn2)CCO3)cc1 (stereo not given) — higher, 15.3%
- Cc1noc([C@@]23CCO[C@@H]2CCN(C(=O)c2ccsc2)C3)n1 — higher, 9.1%
- O=C(Nc1ccccc1)C1CN(C(=O)c2cccs2)CC12CCOCC2 (stereo not given) — higher, -2.13%
- COCCNc1nc(NCCc2ccccc2)nc2nccnc12 — higher, 9.97%
- O=C(NCC(O)c1cccs1)c1cccc(Cl)c1 (stereo not given) — lower, -17.8%
- Cc1cnc2n(c1=O)CC(C(=O)NC1CC1)CS2 (stereo not given) — lower, -18.3%
- Cn1cccc1C(=O)N1CCc2ncc(Cn3cccn3)n2CC1 — lower, -5.2%
- Cc1nn(C)c(C)c1NC(=O)CCn1ncc2ccc(Cl)cc21 — higher, 7.38%
- CC(C)NC(=O)c1n[nH]c(-n2cnnc2)n1 — higher, 1.08%
- Cc1nc(C)c(C(=O)N2CCc3nnc(C4CCCN4C)n3CC2)s1 (stereo not given) — lower, -4.34%
- CN1CCN(C(=O)CCn2c(C(F)(F)F)cc3cccnc32)CC1 — lower, -31.9%
- O=C(c1ccncc1F)N1CCOC(c2cccc(O)c2)C1 (stereo not given) — lower, -4.97%
- COc1ccc(C)cc1C1(CNc2cn[nH]c(=O)c2Cl)CCOCC1 — lower, -6.65%
- COCCS(=O)(=O)NC(C)c1cccc(-n2cccn2)c1 (stereo not given) — higher, 3.36%
- CCC(NC(=O)c1ccc(OC)nn1)c1nc(C(F)(F)F)cs1 (stereo not given) — lower, -3.41%
- COCC(O)CNc1cncc(Br)c1 (stereo not given) — lower, -2.52%
- O=C(c1ccc[nH]1)N1CCN(C(c2ccccc2)C(F)(F)F)CC1 (stereo not given) — higher, 8.3%
- COc1ccc(C(=O)NC2COc3ccccc3C2)cc1OCC(=O)O (stereo not given) — higher, -2.18%
- CC(C(=O)N1CCCCC1)N1CCN(c2ncc(Cl)cn2)CC1 (stereo not given) — lower, -4.79%
- O=C(NCc1ccc(Br)cc1)C1(O)CCSCC1 — lower, -3.59%
- Clc1cccc(C(CNc2ncccn2)N2CCOCC2)c1 (stereo not given) — higher, 4.55%
- Cc1nn(C)c(C)c1C(C)NCc1ccsc1 (stereo not given) — higher, 5.42%
- O=C(c1ccc(SC(F)(F)F)cc1)N1CCOCC1c1ncon1 (stereo not given) — higher, -0.449%
- CCOC(=O)C1CCN(C(=O)CN2CCCC2c2cc(C)no2)CC1 (stereo not given) — higher, 8.32%
- CC(=O)CC(C)(C)NC(=O)CCN(C)Cc1ccc(Cl)s1 — higher, 7.35%
- Cc1noc(CN2CCN(CCO)CC2)n1 — higher, 2.17%
- O=C1CN(c2ccc(CNC(=O)c3cccnc3O)cc2F)CCN1 — higher, 5.04%
- CC1Cc2ccccc2N1Cc1occc1C(=O)O (stereo not given) — higher, 0.995%
- CCc1nn(C)c(CC)c1CNC(=O)Nc1cccc([S+](C)[O-])c1 (stereo not given) — higher, -1.01%
- O=C(CCn1cncn1)Nc1ccc(F)cc1OCC1CC1 — lower, -2.58%
- CC(=O)NCCSCCOc1cccc(Br)c1 — higher, 10.1%
- Cc1cccc(N(CCC(N)=O)CC(=O)NC2CCCC2)c1 — lower, -20%
- Cc1ccc(NC(=O)CNc2ccn(CC(N)=O)n2)c(Cl)c1 — higher, 4.44%
- Cc1cc(NC(=O)N(C)C2CCN(c3ccccc3F)C2=O)n(C)n1 (stereo not given) — lower, -7.52%
- CSCCC(NC(N)=O)C(=O)NCc1c(C)nn(-c2ccccc2)c1C (stereo not given) — higher, 8.15%
- O=C(NCC1CCCCO1)c1ccc(-c2ccco2)[nH]c1=O (stereo not given) — lower, -3.06%
- CN(CC(F)(F)F)C(=O)CNC(=O)Cc1cccc(O)c1 — higher, 5.37%
- Cc1cccn2c(=O)cc(CN3CCCCC3Cn3cncn3)nc12 (stereo not given) — higher, 10.7%
- OC[C@@H]1CCCN1c1nccc(-c2c[nH]nc2-c2ccncc2)n1 — lower, -4.28%
- CN(C)C1(CNc2nccc(C3CCCC3)n2)CCOCC1 — higher, -1.3%
- COCCCN1CC2(CCN(C(=O)c3ccc(=O)n(C)c3)CC2)CC1=O — lower, -9.69%
- Cc1cc(N(C)CCN(C)C2CCCC2)n2nc(C)cc2n1 — lower, -6.09%
- CCN(C)C(=O)[C@H]1C[C@@](CC(C)C)(C(=O)OC)N(C)[C@H]1c1cccnc1 — higher, 0.779%
- CN(Cc1cc(-c2ccccc2)no1)C(=O)CNS(C)(=O)=O — higher, 0.0288%
- Cc1nn(C)c(C)c1CCC(=O)N1CCN(CCn2cncn2)CC1 — higher, 2.33%
- Cc1cc(-c2cnn(C)c2)ccc1OCC(N)=O — higher, 2.74%
- OC1(CNCCc2csc(-c3ccncc3)n2)CCCNC1 (stereo not given) — lower, -13.2%
- COc1ccc2c(C)c(C(=O)NCC3CN(S(C)(=O)=O)CCO3)oc2c1 (stereo not given) — higher, 9.52%
- Cc1nc2c(c(N3CCC(O)(CN4CCCC4)CC3)n1)CCNCC2 — lower, -3.39%
- CCC(C)N(Cc1cnc(OC)nc1)Cc1ccsc1 (stereo not given) — higher, 1.71%
- O=C(COc1ccccc1N1CCCC1)N1CCN[C@H]2CS(=O)(=O)C[C@H]21 — higher, -0.687%
- CCN(CCn1cccn1)Cc1nc(-c2ccc(C)o2)oc1C — lower, -4.7%
- Cc1cccc(C)c1NC(=O)NCC1CCCN(C2CCOCC2)C1 (stereo not given) — lower, -5.95%
- CCOC(=O)N1CCC(NC(C)Cc2cc(C)n[nH]2)CC1 (stereo not given) — lower, -2.65%
- Cc1cc(C)n(-c2ccc(NCCNS(=O)(=O)c3ccccc3)nn2)n1 — higher, -0.771%
- COc1ccc(NC(=O)c2cc3c([nH]c2=O)CCCC3=O)c(OC)c1 — higher, -0.0455%
- Cc1ncsc1CCC(=O)NC1CCN(c2ccc(Cl)nn2)CC1 — lower, -2.5%
- CC(C)C(=O)NCC(=O)N(C)C1CCCN(C2Cc3ccccc3C2)C1 (stereo not given) — lower, -7.79%
- CCOc1ccc(-c2ccnc(CC)n2)cc1C(=O)O — lower, -11.1%
- CC(=O)N1CCN(Cc2coc(-c3cccc(F)c3)n2)CC1 — lower, -3.78%
- Cc1cc(CN(C)C2CCCN(Cc3noc(C)n3)C2)no1 (stereo not given) — higher, 1.46%
- Cc1cnn(CCNCc2ccccc2F)c1 — lower, -9.54%
- Cc1cnn(CC2CCCN2C(=O)c2ccc(OCC3CC3)nc2)c1 (stereo not given) — lower, -9.86%
- CN(CC1COc2ccccc2O1)C(=O)NCCCn1cccn1 (stereo not given) — lower, -7.27%
- Fc1cccc(-c2nc(CN3CCCC3Cn3cccn3)co2)c1 (stereo not given) — lower, -11%
- COc1cccc(CNc2cc(N3CCCC3CO)ncn2)n1 (stereo not given) — lower, -12.5%
- COc1nc(C)ccc1CNc1cc(N2CCCC2CO)ncn1 (stereo not given) — lower, -8.02%
- CCc1[nH]ncc1C(=O)N1CCCC(n2nc(C)cc2C)C1 (stereo not given) — lower, -15.6%
- NS(=O)(=O)c1cccc(CNc2nccc(C(F)(F)F)n2)c1 — lower, -11.1%
- COc1ccccc1C1(C(=O)N2CCCC(c3cc(C)[nH]n3)C2)CC1 (stereo not given) — lower, -16.7%
- CS(=O)(=O)NCC1CCCN(C(=O)c2ccco2)C1 (stereo not given) — lower, -19.3%
- COc1cccc(CN2CCCC2c2c(C)nn(C)c2C)c1 (stereo not given) — lower, -2.35%
- Cc1nnc(C2Cc3ccccc3CN2Cc2ncc(C(C)(C)C)o2)o1 (stereo not given) — higher, 10%
- COc1ccccc1CC1CCCN(CC(=O)N2CCOCC2)C1 (stereo not given) — higher, 7.87%
- CC1CCN(CCCNS(=O)(=O)c2cccc(F)c2)CC1 — lower, -12.3%
- O=C(CC1CCC2(CC1)CCN(Cc1ccncc1)CC2)N1CCCC1 — higher, 6.72%
- O=C(NCc1cncc2c1CCN(Cc1ccc(F)cc1)C2)C1CC1 — lower, -3.26%
- Cc1cccc(CN2CC[C@H]3[C@@H]2CC(=O)N3CC2CC2)n1 — lower, -4.25%
- Cn1cccc1C(=O)N1CCCC2(CCN(CCN3CCCC3)C2=O)C1 (stereo not given) — lower, -10.8%
- COC(=O)CN1CC(c2nc(Cc3ccccc3)no2)C1 — lower, -22.9%
- Cc1ccc(CN2Cc3nnn(C)c3C(COCC3CC3)C2)o1 (stereo not given) — lower, -4.7%
- CC(=O)N1CCCC1c1nnn2cc(NCc3cccnc3)ccc12 (stereo not given) — higher, 17.1%
- COc1ccc(CN2C[C@H]3CCC[C@@H](CN(C)C4CC4)[C@H]3C2)cn1 — higher, 4.56%
- CS(=O)(=O)c1cccc(C(N)c2ccc(F)c(F)c2)c1 (stereo not given) — higher, 6.62%
- Fc1cnc(N2CCCC3(CN(Cc4ccccc4)CCO3)C2)nc1 (stereo not given) — higher, 12.4%
- CCn1ncc2c1C(COCC1CC1)CN(c1ccncn1)C2 (stereo not given) — higher, 2.74%
- O=C1C[C@@H]2[C@H](CCN2Cc2ccccn2)N1Cc1ccncc1 — higher, 4.53%
- CC(C)c1ccccc1NC(=O)N1C[C@H]2CC[C@@H](C1)N(C)C2=O — lower, -3%
- O=C(c1cc(C2CCCCC2)no1)N1C[C@H]2CC(O)C[C@H]2C1 (stereo not given in full) — lower, -3.89%
- O=c1[nH]c2cn(-c3cccc(Cl)c3)c(=O)n2[nH]1 — higher, 1.35%
